In ChEMBL document CHEMBL5033998, “Discovery of DDO-2213 as a Potent and Orally Bioavailable Inhibitor of the WDR5-Mixed Lineage Leukemia 1 Protein-Protein Interaction for the Treatment of MLL Fusion Leukemia” (J Med Chem, 2021):

Legend:
[1] = target: Histone-lysine N-methyltransferase 2A/WDR5 (Homo sapiens, UniProt P61964); experiment: Inhibition of MLL1-WDR5 (unknown origin) protein-protein interaction using Thr-FAM as probe by fluorescence polarization competition assay
Procedure, shortened: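 Competitive FP with WDR5 and 10mer-Thr-FAM probe in 100 mM KH2PO4, 25 mM KCl, 0.01% Triton X-100, pH 6.5; read at λex 485 ± 25 nm, λem 535 ± 25 nm. IC50 from three independent replicates ± SD.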

MOLM-13 = experiment: Antiproliferative activity against human MOLM-13 cells assessed as cell viability incubated for 72 hrs by CCK8 assay; assay type: functional, cell-based; settings: MOLM-13, 72 h
Procedure, shortened: (§1)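 Cells seeded at 3000–6000 per well, exposed to inhibitor at several concentrations for 72 h; viability read with CCK8 kit. MV4-11 and K562 grown in modified IMDM + 10% FBS, pen/strep; MOLM-13 in RPMI-1640 + 10% FBS; HUVEC in modified DMEM + 10% FBS; 37 °C, 5% CO2. IC50 as mean ± SD of three independent experiments.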

K562 = experiment: Antiproliferative activity against human K562 cells assessed as cell viability incubated for 72 hrs by CCK8 assay; assay type: functional, cell-based; settings: K562, 72 h; procedure, shortened: as §1
HUVEC = experiment: Antiproliferative activity against human HUVEC cells assessed as cell viability incubated for 72 hrs by CCK8 assay; assay type: cell-based; procedure, shortened: as §1
MV4-11 = experiment: Antiproliferative activity against human MV4-11 cells assessed as cell viability incubated for 72 hrs by CCK8 assay; assay type: functional, cell-based; settings: MV4-11, 72 h; procedure, shortened: as §1
[2] = Permeability of compound at pH 7.4 incubated for 4 hrs by PAMPA assay; assay type: ADME; settings: read-out: permeability
Procedure, shortened: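 Double-sink PAMPA: compound diluted in pH 7.4 donor buffer, permeation through artificial membrane to acceptor over 4 h at 25 °C; donor and acceptor read by UV; mean ± SD of three independent experiments.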

[3] = target: Histone-lysine N-methyltransferase 2A/WDR5 (Homo sapiens) (UniProt P61964+Q03164); experiment: Inhibition of MLL1-WDR5 (unknown origin) protein-protein interaction at 100 uM by competitive fluorescence polarization assay

Structure (SMILES)	IC50 [1] [µM]	other results
CN1CCN(c2ccc([N+](=O)[O-])cc2Nc2ncncc2N)CC1	> 50	
Cc1nc(Cl)c(N)c(Nc2cc([N+](=O)[O-])ccc2N2CCN(C)CC2)n1	12.1	
CN1CCN(c2cc(F)c(-c3ccc(C(=O)NCC4CCOCC4)cc3)cc2Nc2ncnc(Cl)c2N)CC1	36	IC50 (MOLM-13): 12.3 µM; IC50 (K562): 81.7 µM; IC50 (HUVEC): > 100 µM; IC50 (MV4-11): 15.7 µM; Papp at 4 h [2]: 16.9 ×10⁻⁶ cm/s
Cc1nc(Cl)cc(Nc2cc([N+](=O)[O-])ccc2N2CCN(C)CC2)n1	> 50	
CN1CCN(c2ccc(-c3ccc(C(=O)NCCN4CCOCC4)cc3)c(F)c2Nc2ncnc(Cl)c2N)CC1	102	
CN1CCN(c2ccc(-c3ccc(C(=O)NC4CCOCC4)cc3)cc2Nc2ncnc(Cl)c2N)CC1	0.42	
CN1CCN(c2cc(F)c(-c3ccc(C(=O)NCCN4CCOCC4)cc3)cc2Nc2ncnc(Cl)c2N)CC1	74	IC50 (MOLM-13): 23.1 µM; IC50 (K562): > 100 µM; IC50 (HUVEC): > 100 µM; IC50 (MV4-11): 27.7 µM; Papp at 4 h [2]: 10.5 ×10⁻⁶ cm/s
CN1CCN(c2ccc([N+](=O)[O-])cc2Nc2nccc(N)n2)CC1	> 50	
CN1CCN(c2ccc([N+](=O)[O-])cc2Nc2ncccc2N)CC1	> 50	
CN1CCN(c2ccc(-c3ccc(C(=O)N(C)C)cc3)c(F)c2Nc2ncnc(Cl)c2N)CC1	240	
CN1CCN(c2ccc([N+](=O)[O-])cc2Nc2cc(N3CCC3)ncn2)CC1	> 50	
CN1CCN(c2ccc(-c3ccc(C(=O)NCCCN4CCOCC4)cc3)c(F)c2Nc2ncnc(Cl)c2N)CC1	69	
CN1CCN(c2ccc(-c3ccc(C(=O)N4CCC(O)CC4)cc3)cc2Nc2ncnc(Cl)c2N)CC1	0.11	
CN1CCN(C(=O)c2ccc(-c3ccc(N4CCN(C)CC4)c(Nc4ncnc(Cl)c4N)c3)cc2)CC1	0.22	
CN1CCN(c2ccc([N+](=O)[O-])cc2Nc2ncnc3ccccc23)CC1		inhibition [3]: 35.8%
Nc1c(Cl)ncnc1Nc1cc([N+](=O)[O-])ccc1N1CCN(CCO)CC1	> 50	
CCN1CCN(C(=O)c2ccc(-c3ccc(N4CCN(C)CC4)c(Nc4ncnc(Cl)c4N)c3F)cc2)CC1	112	
Nc1c(Cl)ncnc1Nc1cc([N+](=O)[O-])ccc1N1CCOCC1	> 50	
CN1CCN(c2ccc(-c3ccc(C(=O)N4CCOCC4)cc3)c(F)c2Nc2ncnc(Cl)c2N)CC1	117	
CN1CCN(c2cc(F)c(-c3ccc(C(=O)N4CCOCC4)cc3)cc2Nc2ncnc(Cl)c2N)CC1	36	IC50 (MOLM-13): 16.5 µM; IC50 (K562): 88.7 µM; IC50 (HUVEC): > 100 µM; IC50 (MV4-11): 19.6 µM; Papp at 4 h [2]: 13.7 ×10⁻⁶ cm/s
CN1CCN(c2ccc([N+](=O)[O-])cc2Nc2ncnc(Cl)c2[N+](=O)[O-])CC1	> 50	

Structure (SMILES)	IC50 [1] [µM]	other results
CN1CCN(c2ccc([N+](=O)[O-])cc2Nc2ncccn2)CC1	> 50	
CN1CCC(C(=O)Nc2ccc(-c3ccc(N4CCN(C)CC4)c(Nc4ncnc(Cl)c4N)c3F)cc2)CC1	105	
CN1CCN(c2ccc(-c3ccc(C(=O)N4CCOCC4)cc3)cc2Nc2ncnc(Cl)c2N)CC1	0.19	
CN1CCN(c2ccc(-c3ccc(C(=O)N4CCC(C)(O)CC4)cc3)cc2Nc2ncnc(Cl)c2N)CC1	0.16	
CN1CCN(c2ccc(-c3ccc(NC(=O)CC4CCOCC4)cc3)c(F)c2Nc2ncnc(Cl)c2N)CC1	85	
CN1CCN(c2ccc(-c3ccc(C(=O)NCCCN4CCOCC4)cc3)cc2Nc2ncnc(Cl)c2N)CC1	0.16	
Cc1cc(N2CCN(C)CC2)c(Nc2ncnc(Cl)c2N)cc1-c1ccc(C(=O)NCCCN2CCOCC2)cc1	465	
CN1CCN(c2ccc([N+](=O)[O-])cc2Nc2cc(N(C)C)ncn2)CC1	> 50	
Cc1c(Cl)ncnc1Nc1cc([N+](=O)[O-])ccc1N1CCN(C)CC1	> 50	
CN1CCN(c2cc(F)c(-c3ccc(C(=O)N4CCC(O)CC4)cc3)cc2Nc2ncnc(Cl)c2N)CC1	33	
CN1CCN(c2ccc(-c3ccc(NC(=O)C4CCOCC4)cc3)c(F)c2Nc2ncnc(Cl)c2N)CC1	176	
Nc1c(Cl)ncnc1Nc1cc([N+](=O)[O-])ccc1N1CCN(c2ccccc2)CC1	> 50	
CN1CCN(c2ccc([N+](=O)[O-])cc2Nc2cc(Cl)nc(N)n2)CC1	20.4	
CN1CCN(c2ccc(-c3ccc(C(=O)NCCN4CCOCC4)cc3)cc2Nc2ncnc(Cl)c2N)CC1	0.18	
CN1CCC(NC(=O)c2ccc(-c3ccc(N4CCN(C)CC4)c(Nc4ncnc(Cl)c4N)c3)cc2)CC1	0.23	
CN1CCN(c2cc(F)c(-c3ccc(C(=O)NCCCN4CCOCC4)cc3)cc2Nc2ncnc(Cl)c2N)CC1	0.021	IC50 (MOLM-13): 17.3 µM; IC50 (K562): 70.1 µM; IC50 (HUVEC): > 100 µM; IC50 (MV4-11): 25.6 µM; Papp at 4 h [2]: 9.14 ×10⁻⁶ cm/s
CCN1CCN(c2ccc([N+](=O)[O-])cc2Nc2ncnc(Cl)c2N)CC1	38.1	
Cc1c(-c2ccc(C(=O)N(C)C)cc2)ccc(N2CCN(C)CC2)c1Nc1ncnc(Cl)c1N	0.67	
CN1CCN(c2ccc([N+](=O)[O-])cc2Nc2cc(N3CCCC3)ncn2)CC1	> 50	
Nc1c(Cl)ncnc1Nc1cc([N+](=O)[O-])ccc1N1CCN(C2CC2)CC1	> 50	
Nc1c(Cl)ncnc1Nc1cc([N+](=O)[O-])ccc1N1CCNCC1	45.1	
